{"source": "ChEMBL document CHEMBL3758106", "about": "“Antitumor Activity of Americanin A Isolated from the Seeds of Phytolacca americana by Regulating the ATM/ATR Signaling Pathway and the Skp2-p27 Axis in Human Colon Cancer Cells” (J Nat Prod, 2015)", "key": {"HCT-116 [1]": {"system": "HCT-116", "test": "Induction of cell cycle arrest in human HCT116 cells assessed as accumulation at S phase at 15 uM after 48 hrs by propidium iodide staining-based flow cytometric analysis in presence of RNase A (reference value: 16.2%)", "type": "functional"}, "HCT-116 [2]": {"system": "HCT-116", "test": "Induction of apoptosis in human HCT116 cells assessed as dead cells at 15 uM after 48 hrs by annexin V-FITC/propidium iodide staining-based flow cytometric analysis (reference value: 2%)", "type": "functional"}, "HCT-116 [3]": {"system": "HCT-116", "test": "Induction of apoptosis in human HCT116 cells assessed as late apoptotic cells at 15 uM after 48 hrs by annexin V-FITC/propidium iodide staining-based flow cytometric analysis (reference value: 5.2%)", "type": "functional"}, "HCT-116 [4]": {"system": "HCT-116", "test": "Induction of apoptosis in human HCT116 cells assessed as early apoptotic cells at 15 uM after 48 hrs by annexin V-FITC/propidium iodide staining-based flow cytometric analysis (reference value: 1.6%)", "type": "functional"}, "HCT-116 [5]": {"system": "HCT-116", "test": "Induction of apoptosis in human HCT116 cells assessed as late apoptotic cells at 30 uM after 48 hrs by annexin V-FITC/propidium iodide staining-based flow cytometric analysis (reference value: 5.2%)", "type": "functional"}, "HCT-116 [6]": {"system": "HCT-116", "test": "Induction of apoptosis in human HCT116 cells assessed as decrease in Bcl-xL expression at 7.5 to 30 uM after 48 hrs by Western blot analysis", "type": "functional, cell-based", "in_short": "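HCT116 cells exposed 48 h; Western blot of RIPA lysates (BCA quantification, SDS-PAGE, PVDF, overnight primary antibodies at 4 °C, HRP secondary, ECL).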"}, "HCT-116 [7]": {"system": "HCT-116", "test": "Induction of apoptosis in human HCT116 cells assessed as cleaved caspase 3 level at 30 uM up to 24 hrs by Western blot analysis", "type": "functional, cell-based"}, "HCT-116 [8]": {"system": "HCT-116", "test": "Induction of apoptosis in human HCT116 cells assessed as cleaved PARP level at 30 uM up to 24 hrs by Western blot analysis", "type": "functional, cell-based"}, "HCT-116 [9]": {"system": "HCT-116", "test": "Induction of apoptosis in human HCT116 cells assessed as cleaved caspase 3 level at 30 uM up to 24 hrs by Western blot analysis in presence of NAC", "type": "functional, cell-based"}, "HCT-116 [10]": {"system": "HCT-116", "test": "Induction of cell cycle arrest in human HCT116 cells assessed as accumulation at sub-G1 phase at 30 uM after 24 hrs by propidium iodide staining-based flow cytometric analysis in presence of RNase A (reference value: 1.5%)", "type": "functional"}, "[11]": {"test": "Downregulation of cdc2 expression in human HCT116 cells at 7.5 to 30 uM after 24 hrs by Western blot analysis", "type": "functional, cell-based", "conditions": "HCT-116", "in_short": "(§1)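 HCT116 cells exposed 24 h in complete medium; lysed in RIPA buffer (pH 8.0), protein by BCA, equal loads run on 8–13% SDS-PAGE, PVDF transfer, blocked in 5% BSA/TBST, primary antibodies overnight at 4 °C, HRP secondaries 2 h RT, ECL detection; β-actin as loading control.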"}, "HCT-116 [12]": {"system": "HCT-116", "test": "Reduction in histone H3 Lys9 acetylation in human HCT116 cells at 7.5 to 30 uM after 24 hrs by Western blot analysis", "type": "functional, cell-based"}, "[13]": {"test": "Upregulation of ATM expression in human HCT116 cells at 1 hr by Western blot analysis", "type": "functional, cell-based", "conditions": "HCT-116"}, "[14]": {"test": "Downregulation of ATM expression in human HCT116 cells at 30 uM after 1 hr by Western blot analysis", "type": "functional, cell-based", "conditions": "HCT-116, TDE = time-dependent effect", "in_short": "(§2)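 HCT116 cells exposed for 1 h in complete medium; RIPA lysates quantified by BCA, equal protein separated on 8–13% SDS-PAGE, transferred to PVDF, probed with primary antibodies overnight at 4 °C and HRP secondaries, chemiluminescence read-out.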"}, "[15]": {"test": "Downregulation of phosphorylated ATR expression in human HCT116 cells at 30 uM after 1 hr by Western blot analysis", "type": "functional, cell-based", "conditions": "HCT-116, TDE = time-dependent effect", "in_short": "as §2"}, "[16]": {"test": "Upregulation of MDM2 expression in human HCT116 cells at 7.5 to 30 uM after 24 hrs by Western blot analysis", "type": "functional, cell-based", "conditions": "HCT-116"}, "[17]": {"molecular_target": "Serine-protein kinase ATM/ATR (Homo sapiens) (UniProt Q13315+Q13535)", "test": "Activation of ATM/ATR in human HCT116 cells assessed as increase in Chk2 phosphorylation at Thr68 at 7.5 to 30 uM after 24 hrs by Western blot analysis", "type": "cell-based", "conditions": "HCT-116", "in_short": "as §1"}, "[18]": {"test": "Antiproliferative activity against p53-null human HCT116 cells assessed as cell viability after 72 hrs by SRB assay", "type": "functional, cell-based", "conditions": "HCT-116, 72 h", "in_short": "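p53 wild-type and p53-null HCT116 cells in 96-well plates treated 72 h; SRB assay (TCA fix, SRB stain, Tris pH 10.0 solubilisation, A515); viability vs solvent control, IC50 by nonlinear regression.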"}, "[19]": {"test": "Decrease in phosphorylated p27 expression at Thr187 in human HCT116 cells after 24 hrs by western blot analysis", "type": "functional, cell-based", "conditions": "HCT-116", "in_short": "as §1"}, "[20]": {"test": "Decrease in Skp2 expression in human HCT116 cells at 7.5 to 30 uM after 24 hrs by western blot analysis", "type": "functional, cell-based", "conditions": "HCT-116", "in_short": "as §1"}, "[21]": {"molecular_target": "Cullin-1/S-phase kinase-associated protein 1 (Homo sapiens) (UniProt Q13616+P63208)", "sequence (P63208 whole entry, looked up)": "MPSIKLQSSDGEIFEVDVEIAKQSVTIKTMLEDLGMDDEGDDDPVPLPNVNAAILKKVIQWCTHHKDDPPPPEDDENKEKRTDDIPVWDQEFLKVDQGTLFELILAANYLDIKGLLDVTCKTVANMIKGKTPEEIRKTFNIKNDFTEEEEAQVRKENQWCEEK", "sequence (Q13616 whole entry, looked up)": "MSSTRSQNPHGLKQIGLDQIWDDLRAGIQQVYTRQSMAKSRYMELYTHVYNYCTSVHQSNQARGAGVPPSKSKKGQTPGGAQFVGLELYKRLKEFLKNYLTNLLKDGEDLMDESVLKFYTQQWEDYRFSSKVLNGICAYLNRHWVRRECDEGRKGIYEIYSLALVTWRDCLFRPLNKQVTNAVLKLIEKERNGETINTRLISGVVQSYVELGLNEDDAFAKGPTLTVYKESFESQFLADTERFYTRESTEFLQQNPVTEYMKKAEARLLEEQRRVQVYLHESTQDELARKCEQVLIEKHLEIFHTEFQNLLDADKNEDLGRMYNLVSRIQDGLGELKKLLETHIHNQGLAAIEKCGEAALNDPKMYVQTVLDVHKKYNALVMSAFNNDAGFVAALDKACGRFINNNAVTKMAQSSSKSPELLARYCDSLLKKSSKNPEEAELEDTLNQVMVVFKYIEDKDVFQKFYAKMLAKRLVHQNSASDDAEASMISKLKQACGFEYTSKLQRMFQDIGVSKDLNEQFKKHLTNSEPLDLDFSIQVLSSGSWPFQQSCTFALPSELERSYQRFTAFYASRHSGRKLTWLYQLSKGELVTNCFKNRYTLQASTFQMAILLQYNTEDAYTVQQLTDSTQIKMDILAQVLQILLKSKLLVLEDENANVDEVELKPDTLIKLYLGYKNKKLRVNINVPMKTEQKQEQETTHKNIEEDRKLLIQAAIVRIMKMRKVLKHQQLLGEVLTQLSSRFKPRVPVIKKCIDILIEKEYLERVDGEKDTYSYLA", "test": "Inhibition of Cul-1/Skp1 protein interaction in human HCT116 cells after 24 hrs by immunoprecipitation assay", "type": "cell-based", "conditions": "HCT-116", "in_short": "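Protein measured by Bradford, equal amounts pulled down with anti-Cul-1 antibody on Protein G sepharose at 4 °C. Eluates boiled in Laemmli buffer with 2-mercaptoethanol and probed by Western blot.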"}, "HCT-116 [22]": {"system": "HCT-116", "test": "Induction of cell cycle arrest in human HCT116 cells assessed as accumulation at G2/M phase at 7.5 uM after 48 hrs by propidium iodide staining-based flow cytometric analysis in presence of RNase A (reference value: 19.7%)", "type": "functional"}, "MRC5": {"system": "MRC5", "test": "Cytotoxicity against human MRC5 cells after 24 to 72 hrs by SRB assay", "type": "cell-based", "in_short": "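Cells grown in 96-well plates (RPMI 1640; MRC-5 in MEM, 10% FBS, antibiotics) with compound […]; fixed in 10% TCA 30 min at 4 °C, stained 0.4% SRB in 1% acetic acid 1 h, dye dissolved in 10 mM Tris pH 10.0, A515 read; viability as % of solvent control, IC50 by nonlinear regression; mean of three independent experiments.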"}, "Mus musculus": {"system": "Mus musculus", "test": "Downregulation of Skp2 in human HCT116 cells xenografted in nude mouse at 5 to 10 mg/kg, ip administered 3 times per week measured on day 41 by […]", "type": "functional, organism-based", "conditions": "HCT-116", "in_short": "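Formalin-fixed, paraffin-embedded xenograft sections (mice dosed ip three times weekly) probed with antibodies, detected by LSAB/HRP, counterstained with H&E, imaged by inverted phase-contrast microscopy.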"}, "HCT-116 [23]": {"system": "HCT-116", "test": "Antiproliferative activity against human HCT116 cells after 5 to 40 uM by SRB assay", "type": "functional, cell-based", "conditions": "TDE = time-dependent effect"}, "HCT-116 [24]": {"system": "HCT-116", "test": "Induction of cell cycle arrest in human HCT116 cells assessed as accumulation at S phase at 7.5 uM after 24 hrs by propidium iodide staining-based flow cytometric analysis in presence of RNase A (reference value: 13.4%)", "type": "functional"}, "HCT-116 [25]": {"system": "HCT-116", "test": "Induction of cell cycle arrest in human HCT116 cells assessed as accumulation at sub-G1 phase at 7.5 uM after 24 hrs by propidium iodide staining-based flow cytometric analysis in presence of RNase A (reference value: 1.5%)", "type": "functional"}}, "note": "Calls of active or inactive are those of the source. The calls are words filed in the database; no cut-off is given here."}
{"compound": "O=C/C=C/c1ccc2c(c1)O[C@@H](CO)[C@H](c1ccc(O)c(O)c1)O2", "note": "[AMERICANIN A]", "values": [{"measurement": "Activity", "setting": "HCT-116 [1]", "result": 8.2, "unit": "%"}, {"measurement": "Activity", "setting": "HCT-116 [2]", "result": 0.4, "unit": "%"}, {"measurement": "Activity", "setting": "HCT-116 [3]", "result": 11.1, "unit": "%"}, {"measurement": "Activity", "setting": "HCT-116 [4]", "result": 12.2, "unit": "%"}, {"measurement": "Activity", "setting": "HCT-116 [5]", "result": 18.9, "unit": "%"}, {"measurement": "Activity", "setting": "HCT-116 [6]", "result": "Active"}, {"measurement": "Activity", "setting": "HCT-116 [7]", "result": "Active"}, {"measurement": "Activity", "setting": "HCT-116 [8]", "result": "Active"}, {"measurement": "Activity", "setting": "HCT-116 [9]", "result": "inactive"}, {"measurement": "Activity", "setting": "HCT-116 [10]", "result": 4, "unit": "%"}, {"measurement": "Activity", "setting": "[11]", "result": "Active"}, {"measurement": "Activity", "setting": "HCT-116 [12]", "result": "Active"}, {"measurement": "Activity", "setting": "[13]", "result": "Dose-dependent effect"}, {"measurement": "Activity", "setting": "[14]", "result": "tde"}, {"measurement": "Activity", "setting": "[15]", "result": "tde"}, {"measurement": "Activity", "setting": "[16]", "result": "Active"}, {"measurement": "Activity", "setting": "[17]", "result": "Dose-dependent effect"}, {"measurement": "IC50", "setting": "[18]", "result": 7.8, "unit": "µM"}, {"measurement": "Activity", "setting": "[19]", "result": "Active"}, {"measurement": "Activity", "setting": "[20]", "result": "Active"}, {"measurement": "inhibition", "setting": "[21]", "result": "inactive"}, {"measurement": "Activity", "setting": "HCT-116 [22]", "result": 19, "unit": "%"}, {"measurement": "IC50", "setting": "MRC5", "result": "> 100", "unit": "µM"}, {"measurement": "Activity", "setting": "Mus musculus", "result": "Active"}, {"measurement": "Activity", "setting": "HCT-116 [23]", "result": "tde"}, {"measurement": "Activity", "setting": "HCT-116 [24]", "result": 15.6, "unit": "%"}, {"measurement": "Activity", "setting": "HCT-116 [25]", "result": 1.9, "unit": "%"}]}
